According to ChEMBL document CHEMBL1159084, “Synthesis and structure-activity relationship of 1,2,4-triazole-containing diarylpyrazolyl carboxamide as CB1 cannabinoid receptor-ligand” (Bioorg Med Chem, 2010):

Columns and labels:
Cannabinoid receptor 1 [1] = target: Cannabinoid receptor 1 (Rattus norvegicus, UniProt P20272); test: Displacement of [3H]CP-55940 from CB1 receptor in Sprague-Dawley rat cerebellar membrane; parameters: species or system Cerebellum
Outline: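 Membranes came from cerebella of male Sprague Dawley rats (200–300 g), homogenized in TME buffer (50 mM Tris–HCl, 1 mM EDTA, 3 mM MgCl2, pH 7.4) and spun at 48,000g for 30 min at 4 °C. They were incubated 1 h at 30 °C in TME with 0.5% fatty-acid-free BSA, then filtered on PEI-soaked GF/B, washed and counted by scintillation. IC50 values are from single determinations.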

Cannabinoid receptor 2 = Cannabinoid receptor 2 (Homo sapiens, UniProt P34972); test: Displacement of [3H]WIN-55212-2 from human recombinant CB2 receptor expressed in CHO-K1 cell membrane; type: cell membranes
Outline: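 CB2 membranes were from CHO K-1 cells transfected with human CB2, prepared in TME buffer (pH 7.4) and incubated with 3 nM [3H]WIN55,212-2 in TME plus 0.5% fatty-acid-free BSA for 1 h at 30 °C. Bound label was filtered on PEI-soaked GF/B, washed with ice-cold buffer containing 0.1% BSA, and counted by scintillation. IC50 values are from single determinations.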

[2] = Selectivity for Sprague-Dawley rat CB1 receptor over human recombinant CB2 receptor
Outline: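 Selectivity is the ratio of the hCB2 IC50 to the rCB1 IC50. The hCB2 IC50 came from CHO-K1 membrane displacement of [3H]WIN55,212-2, and the rCB1 IC50 from rat cerebellar membrane binding. Both binding assays ran 1 h at 30 °C with filtration and scintillation counting.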

Cannabinoid receptor 1 [3] = target: Cannabinoid receptor 1 (Homo sapiens, UniProt P21554); test: Inverse agonist activity at human recombinant CB1 receptor expressed in CHO cells by luciferase reporter gene assay; type: functional, cell-based
Cannabinoid receptor 1 (Homo sapiens, UniProt P21554), sequence (P21554 whole entry): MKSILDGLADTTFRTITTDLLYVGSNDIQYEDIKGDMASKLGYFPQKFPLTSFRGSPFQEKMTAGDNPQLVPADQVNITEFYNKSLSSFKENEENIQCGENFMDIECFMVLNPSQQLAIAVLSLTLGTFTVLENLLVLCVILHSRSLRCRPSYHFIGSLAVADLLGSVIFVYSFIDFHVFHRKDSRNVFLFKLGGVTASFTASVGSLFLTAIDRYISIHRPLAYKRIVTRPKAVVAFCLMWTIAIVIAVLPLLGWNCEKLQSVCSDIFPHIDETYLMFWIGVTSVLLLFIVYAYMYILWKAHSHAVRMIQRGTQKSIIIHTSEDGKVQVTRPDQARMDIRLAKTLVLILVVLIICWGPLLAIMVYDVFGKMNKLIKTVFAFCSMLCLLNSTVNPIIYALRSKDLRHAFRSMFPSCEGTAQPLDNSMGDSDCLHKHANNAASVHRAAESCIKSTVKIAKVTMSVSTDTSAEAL

Cannabinoid receptor 1 (Rattus norvegicus, UniProt P20272), sequence (P20272 whole entry): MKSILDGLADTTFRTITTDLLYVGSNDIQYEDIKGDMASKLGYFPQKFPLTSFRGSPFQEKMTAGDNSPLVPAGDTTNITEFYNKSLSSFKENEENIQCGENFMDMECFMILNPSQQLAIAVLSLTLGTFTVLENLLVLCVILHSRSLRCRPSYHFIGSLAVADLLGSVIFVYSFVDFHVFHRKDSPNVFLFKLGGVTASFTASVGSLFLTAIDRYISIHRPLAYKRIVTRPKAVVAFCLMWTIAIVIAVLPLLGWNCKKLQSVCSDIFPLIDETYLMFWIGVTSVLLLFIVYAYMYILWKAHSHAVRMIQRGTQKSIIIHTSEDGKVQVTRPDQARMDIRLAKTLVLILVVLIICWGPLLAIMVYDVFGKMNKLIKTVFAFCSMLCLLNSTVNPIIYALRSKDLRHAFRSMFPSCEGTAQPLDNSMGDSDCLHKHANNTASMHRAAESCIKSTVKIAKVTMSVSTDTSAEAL
Cannabinoid receptor 2, sequence (P34972 whole entry): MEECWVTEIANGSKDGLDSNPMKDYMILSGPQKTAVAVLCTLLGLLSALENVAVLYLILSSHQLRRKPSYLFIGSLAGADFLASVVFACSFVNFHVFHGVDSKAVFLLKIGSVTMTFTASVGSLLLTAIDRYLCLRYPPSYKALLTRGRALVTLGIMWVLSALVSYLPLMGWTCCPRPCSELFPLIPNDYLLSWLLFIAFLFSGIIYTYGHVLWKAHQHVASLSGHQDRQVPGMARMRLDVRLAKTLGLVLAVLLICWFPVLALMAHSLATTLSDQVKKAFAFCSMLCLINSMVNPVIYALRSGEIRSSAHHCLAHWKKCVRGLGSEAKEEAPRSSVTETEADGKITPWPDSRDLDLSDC

IC50 (Cannabinoid receptor 1 [1]) | IC50 (Cannabinoid receptor 2) | Ratio IC50 [2] | IC50 (Cannabinoid receptor 1 [3]) | Compound
1.7 nM | 2570 nM | 1510 | – | O=C(NC1(c2ccc(Cl)cc2)CC1)c1nn(-c2ccccc2Cl)c(-c2ccc(Br)cc2)c1Cn1cncn1
2 nM | 3330 nM | 1660 | – | CC(NC(=O)c1nn(-c2ccccc2Cl)c(-c2ccc(Cl)cc2)c1Cn1cncn1)c1ccc(Cl)cc1Cl (configuration not stated)
2.99 nM | – | – | – | CC(C)(NC(=O)c1nn(-c2ccc(Cl)cc2Cl)c(-c2ccc(Br)cc2)c1Cn1cncn1)c1ccc(Cl)cc1
4.38 nM | – | – | – | O=C(NC1CCCCC1)c1nn(-c2ccc(Cl)cc2Cl)c(-c2ccc(Br)cc2)c1Cn1cncn1
22.8 nM | – | – | – | O=C(NCC1CCCCC1)c1nn(-c2ccc(Cl)cc2Cl)c(-c2ccc(Cl)cc2)c1Cn1cncn1
1420 nM | – | – | – | CN1CCN(C(=O)c2nn(-c3ccc(Cl)cc3Cl)c(-c3ccc(Cl)cc3)c2Cn2cncn2)CC1
19.2 nM | – | – | – | O=C(NCc1ccccc1)c1nn(-c2ccc(Cl)cc2Cl)c(-c2ccc(Cl)cc2)c1Cn1cncn1
4.67 nM | – | – | – | O=C(NC1(C(F)(F)F)CCC1)c1nn(-c2ccc(Cl)cc2Cl)c(-c2ccc(Cl)cc2)c1Cn1cncn1

The next lines start with the compound.

Compound | IC50 (Cannabinoid receptor 1 [1]) | IC50 (Cannabinoid receptor 2) | Ratio IC50 [2] | IC50 (Cannabinoid receptor 1 [3])
CC(NC(=O)c1nn(-c2ccc(Cl)cc2Cl)c(-c2ccc(Br)cc2)c1Cn1cncn1)c1ccc(Br)cc1 (configuration not stated) | 1.4 nM | 6480 nM | 4630 | 28.2 nM
O=C(NC1CCCCC1)c1nn(-c2ccccc2Cl)c(-c2ccc(Br)cc2)c1Cn1cncn1 | 1.6 nM | 4060 nM | 2540 | –
CC(NC(=O)c1nn(-c2ccccc2Cl)c(-c2ccc(Cl)cc2)c1Cn1cncn1)c1ccc(Br)cc1 (configuration not stated) | 1.8 nM | 3510 nM | 1950 | –
CC(NC(=O)c1nn(-c2ccccc2Cl)c(-c2ccc(Br)cc2)c1Cn1cncn1)c1ccc(Cl)cc1Cl (configuration not stated) | 2.2 nM | 2420 nM | 1100 | –
CC(NC(=O)c1nn(-c2ccccc2Cl)c(-c2ccc(Br)cc2)c1Cn1cncn1)c1ccc(Br)cc1 (configuration not stated) | 1.1 nM | 1790 nM | 1630 | 2.51 nM
Cc1cccc(N2CCN(C(=O)c3nn(-c4ccccc4Cl)c(-c4ccc(Br)cc4)c3Cn3cncn3)CC2)c1C | 2.07 nM | 547 nM | 264 | –
O=C(c1nn(-c2ccccc2Cl)c(-c2ccc(Br)cc2)c1Cn1cncn1)N1CCN(c2cccc(Cl)c2Cl)CC1 | 2.22 nM | 582 nM | 262 | –
O=C(NC1(c2ccccc2)CC1)c1nn(-c2ccccc2Cl)c(-c2ccc(Br)cc2)c1Cn1cncn1 | 1.98 nM | 3200 nM | 1620 | –
O=C(c1nn(-c2ccccc2Cl)c(-c2ccc(Br)cc2)c1Cn1cncn1)N1CCN(c2cccc(Cl)c2)CC1 | 2.28 nM | 296 nM | 130 | –
CC(C)(C)NC(=O)c1nn(-c2ccccc2Cl)c(-c2ccc(Br)cc2)c1Cn1cncn1 | 7.9 nM | – | – | –
